The record followed here is ChEMBL document CHEMBL4043110 (Bioorg Med Chem, 2017).

Series [1] concerns Epidermal growth factor receptor (Homo sapiens), P00533 [UNDEFINED MUTATION]. In words: Inhibition of EGFR exon 19 deletion mutant phosphorylation at Y1086 residue in human PC9 cells up to 1000 nmol/L after 6 hrs by Western blot analysis. It counts as cell-based. The gist of the method: (§1)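 The buffer was supplemented with protease inhibitor cocktail, 40 mmol/L sodium fluoride and 1 mmol/L sodium orthovanadate. Protein was quantified by BCA before immunoblotting.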
Chain of Epidermal growth factor receptor (Homo sapiens), P00533 [UNDEFINED MUTATION] (P00533 whole entry, looked up, stated change not applied): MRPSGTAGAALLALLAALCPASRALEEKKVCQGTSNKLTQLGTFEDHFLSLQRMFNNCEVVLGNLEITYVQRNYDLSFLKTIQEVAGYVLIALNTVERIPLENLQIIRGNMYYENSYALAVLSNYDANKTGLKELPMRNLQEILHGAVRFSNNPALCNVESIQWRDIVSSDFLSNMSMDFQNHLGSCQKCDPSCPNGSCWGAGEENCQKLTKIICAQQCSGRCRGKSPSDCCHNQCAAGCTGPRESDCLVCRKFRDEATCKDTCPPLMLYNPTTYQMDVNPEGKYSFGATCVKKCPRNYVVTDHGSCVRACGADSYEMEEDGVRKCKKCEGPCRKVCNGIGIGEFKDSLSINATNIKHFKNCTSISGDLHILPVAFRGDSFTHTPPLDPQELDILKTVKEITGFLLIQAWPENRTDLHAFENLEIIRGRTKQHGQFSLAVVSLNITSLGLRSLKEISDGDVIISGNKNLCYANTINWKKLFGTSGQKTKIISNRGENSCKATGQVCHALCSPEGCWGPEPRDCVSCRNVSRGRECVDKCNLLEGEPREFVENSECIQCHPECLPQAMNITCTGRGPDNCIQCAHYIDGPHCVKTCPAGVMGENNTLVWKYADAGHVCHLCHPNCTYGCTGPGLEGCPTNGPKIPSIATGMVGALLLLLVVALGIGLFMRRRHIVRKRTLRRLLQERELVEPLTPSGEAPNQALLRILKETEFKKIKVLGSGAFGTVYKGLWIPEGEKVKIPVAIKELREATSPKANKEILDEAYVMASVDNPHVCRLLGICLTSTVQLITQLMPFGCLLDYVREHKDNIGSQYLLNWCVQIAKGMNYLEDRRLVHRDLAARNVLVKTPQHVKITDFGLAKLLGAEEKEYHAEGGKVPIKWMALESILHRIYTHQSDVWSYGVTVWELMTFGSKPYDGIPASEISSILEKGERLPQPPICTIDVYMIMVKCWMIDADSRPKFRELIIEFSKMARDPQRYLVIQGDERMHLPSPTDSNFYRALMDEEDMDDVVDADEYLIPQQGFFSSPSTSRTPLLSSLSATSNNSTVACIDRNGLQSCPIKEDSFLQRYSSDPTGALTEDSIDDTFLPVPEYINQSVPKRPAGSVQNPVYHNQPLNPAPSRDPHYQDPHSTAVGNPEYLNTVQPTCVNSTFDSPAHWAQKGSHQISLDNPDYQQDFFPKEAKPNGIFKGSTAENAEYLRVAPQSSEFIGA
A general note: A western blot detects proteins with antibodies after separation by electrophoresis.

A further series is filed under the species Homo sapiens. Put plainly: Selectivity index, ratio of IC50 for wild type EGFR (unknown origin) to IC50 for EGFR L858R/T790M double mutant (unknown origin).
The test system of series [2] is Epidermal growth factor receptor (Homo sapiens), P00533 [L858R,T790M]. In words: Inhibition of EGFR L858R/T790M mutant in human H1975 cells assessed as inhibition of ERK phosphorylation at P-p44/42 residue up to 1000 nmol/L after 6 hrs by Western blot analysis. Format: cell-based. The gist of the method:
as §1

In series [3] the target is T1, Epidermal growth factor receptor (Homo sapiens, UniProt P00533). Put plainly: Inhibition of wild-type EGFR phosphorylation at Y1086 residue in human LoVo cells up to 1000 nmol/L after 6 hrs by Western blot analysis. It counts as cell-based. A digest of the protocol:
as §1

The target of series [4] is T1, Epidermal growth factor receptor. In words: Inhibition of wild-type EGFR in human LoVo cells assessed as inhibition of AKT phosphorylation at S473 residue up to 1000 nmol/L after 6 hrs by Western blot analysis. It counts as cell-based. The gist of the method: as §1
Series [5] shares this target. In words: Inhibition of wild-type EGFR in human LoVo cells assessed as inhibition of ERK phosphorylation at P-p44/42 residue up to 1000 nmol/L after 6 hrs by Western blot analysis. It counts as cell-based. The gist of the method: as §1
The subject of series [6] is Epidermal growth factor receptor (Homo sapiens), P00533 [UNDEFINED MUTATION]. Put plainly: Inhibition of EGFR exon 19 deletion mutant in human PC9 cells assessed as inhibition of ERK phosphorylation at P-p44/42 residue up to 1000 nmol/L after 6 hrs by Western blot analysis. It counts as cell-based. The gist of the method:
as §1

Series [7] relates to NCI-H1975. Put plainly: Antiproliferative activity against human NCI-H1975 cells harboring EGFR L858R/T790M double mutant after 72 hrs by MTS assay. Format: functional, cell-based. Conditions: NCI-H1975, 72 h. The gist of the method: (§2)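 NCI-H460, PC9 or NCI-H1975 cells were grown in RPMI 1640 with 10% FBS at 37 °C and 5% CO2, and used at passages 3–5 from thawing. Exponentially growing cells were seeded at 7000 cells/well. After 24 h the medium was replaced with medium containing a 3-fold serial dilution of compound in DMSO, and cells were incubated 72 h at 37 °C. MTS was added for 2 h and A490 read. Samples were run in triplicate and repeated at least three times.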

Series [8] relates to Epidermal growth factor receptor (Homo sapiens), P00533 [L858R,T790M]. In words: Inhibition of EGFR L858R/T790M mutant in human H1975 cells assessed as inhibition of AKT phosphorylation at S473 residue up to 1000 nmol/L after 6 hrs by Western blot analysis. Format: cell-based. The gist of the method:
as §1

Series [9] in a line: Solubility of the compound in PBS at pH 7.4. Format: physicochemical.
The test system of series [10] is Epidermal growth factor receptor (Homo sapiens), P00533 [UNDEFINED MUTATION]. In words: Inhibition of EGFR exon 19 deletion mutant in human PC9 cells assessed as inhibition of AKT phosphorylation at S473 residue up to 1000 nmol/L after 6 hrs by Western blot analysis. Format: cell-based. The gist of the method: as §1
The test system of the next series is PC-9. Put plainly: Antiproliferative activity against human PC9 cells harboring EGFR exon 19 deletion mutant after 72 hrs by MTS assay. Format: functional, cell-based. Conditions: PC-9, 72 h. A digest of the protocol: as §2
The subject of the next series is NCI-H460. Put plainly: Antiproliferative activity against human NCI-H460 cells after 72 hrs by MTS assay. It counts as functional, cell-based. Particulars: NCI-H460, 72 h. The gist of the method: as §2
The next series deals with BEAS-2B. Put plainly: Antiproliferative activity against human BEAS2B cells after 72 hrs by MTS assay. It counts as cell-based.
The target in series [11] is Epidermal growth factor receptor (Homo sapiens, UniProt P00533, L858R/T790M). Put plainly: Inhibition of EGFR L858R/T790M mutant (unknown origin) using Tyr 4 peptide as substrate in presence of ATP by Z-LYTE kinase assay.
Chain of Epidermal growth factor receptor (Homo sapiens, UniProt P00533, L858R/T790M) (P00533 25-1210 T790M/L858R limits assumed): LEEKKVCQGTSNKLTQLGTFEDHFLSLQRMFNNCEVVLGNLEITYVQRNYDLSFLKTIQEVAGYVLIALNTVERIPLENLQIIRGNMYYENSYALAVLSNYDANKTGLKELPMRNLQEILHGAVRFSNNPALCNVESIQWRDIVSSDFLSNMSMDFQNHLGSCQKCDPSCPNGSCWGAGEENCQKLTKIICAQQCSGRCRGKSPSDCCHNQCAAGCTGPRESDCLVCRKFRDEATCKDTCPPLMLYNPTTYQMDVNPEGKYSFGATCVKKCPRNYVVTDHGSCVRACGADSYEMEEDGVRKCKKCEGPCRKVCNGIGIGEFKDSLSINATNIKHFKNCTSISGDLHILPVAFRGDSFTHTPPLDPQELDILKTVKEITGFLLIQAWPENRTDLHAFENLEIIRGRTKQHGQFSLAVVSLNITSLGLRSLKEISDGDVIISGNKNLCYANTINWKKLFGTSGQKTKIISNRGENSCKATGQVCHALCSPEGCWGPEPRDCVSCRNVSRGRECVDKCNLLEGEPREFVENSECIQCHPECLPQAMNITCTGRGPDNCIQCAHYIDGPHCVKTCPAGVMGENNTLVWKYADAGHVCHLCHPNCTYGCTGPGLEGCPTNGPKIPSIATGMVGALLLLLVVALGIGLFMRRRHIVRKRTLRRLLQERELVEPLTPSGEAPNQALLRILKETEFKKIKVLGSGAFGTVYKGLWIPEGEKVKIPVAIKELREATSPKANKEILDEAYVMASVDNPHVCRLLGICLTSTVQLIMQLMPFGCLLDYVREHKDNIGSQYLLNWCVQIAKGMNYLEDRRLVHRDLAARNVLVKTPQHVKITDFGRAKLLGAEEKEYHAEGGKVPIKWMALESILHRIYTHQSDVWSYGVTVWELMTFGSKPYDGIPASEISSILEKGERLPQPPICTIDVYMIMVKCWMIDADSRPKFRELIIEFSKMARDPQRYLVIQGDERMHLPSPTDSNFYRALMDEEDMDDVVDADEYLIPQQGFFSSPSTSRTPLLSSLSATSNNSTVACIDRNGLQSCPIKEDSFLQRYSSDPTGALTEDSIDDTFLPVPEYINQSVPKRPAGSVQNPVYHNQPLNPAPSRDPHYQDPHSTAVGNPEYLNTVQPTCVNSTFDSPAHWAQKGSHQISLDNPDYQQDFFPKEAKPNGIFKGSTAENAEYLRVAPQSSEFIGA
The target in series [12] is T1, Epidermal growth factor receptor. Put plainly: Inhibition of wild-type EGFR (unknown origin) using Tyr 4 peptide as substrate in presence of ATP by Z-LYTE kinase assay.
For series [13], the system named is Epidermal growth factor receptor (Homo sapiens), P00533 [L858R,T790M]. In words: Inhibition of EGFR L858R/T790M mutant phosphorylation at Y1086 residue in human H1975 cells up to 1000 nmol/L after 6 hrs by Western blot analysis. It counts as cell-based. A digest of the protocol:
as §1

For a further series, the system named is Mus musculus. In words: Toxicity in nude mouse assessed as effect on body weight at 5 mg/kg/day, ig administered once daily for 30 days. It counts as organism-based. Particulars: in vivo, po, 720 h.
Series [14] concerns NCI-H1975. Put plainly: Antitumor activity against human NCI-H1975 cells harboring L858R/T790M mutant xenografted in nude mouse at 5 mg/kg/day, ig administered once daily for 30 days measured every 2 days of dosing. It counts as functional, organism-based. A digest of the protocol:
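Female nude mice (6–8 weeks) were injected subcutaneously in the right flank with NCI-H1975 cells (1 × 10^6/mouse). Once tumors reached about 150–200 mm3, mice were randomized (n = 10 per group). They were dosed intragastrically at 5 mg/kg/day for 30 consecutive days, or given vehicle DMSO/Cremophor-EL/PBS (1:1:8). Tumor length and width were measured by caliper every two days, and volume = width × width × length/2.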
For orientation: Xenograft models place foreign cells or tissue in a host animal.

Molecules are shown by their SMILES. The source made the active and inactive calls. The calls are words filed in the database; no cut-off is given here.

T1 sequence (P00533 whole entry): as the sequence (P00533 whole entry, looked up, stated change not applied) above
Chain of Epidermal growth factor receptor (Homo sapiens), P00533 [L858R,T790M] (P00533 whole entry T790M/L858R, looked up): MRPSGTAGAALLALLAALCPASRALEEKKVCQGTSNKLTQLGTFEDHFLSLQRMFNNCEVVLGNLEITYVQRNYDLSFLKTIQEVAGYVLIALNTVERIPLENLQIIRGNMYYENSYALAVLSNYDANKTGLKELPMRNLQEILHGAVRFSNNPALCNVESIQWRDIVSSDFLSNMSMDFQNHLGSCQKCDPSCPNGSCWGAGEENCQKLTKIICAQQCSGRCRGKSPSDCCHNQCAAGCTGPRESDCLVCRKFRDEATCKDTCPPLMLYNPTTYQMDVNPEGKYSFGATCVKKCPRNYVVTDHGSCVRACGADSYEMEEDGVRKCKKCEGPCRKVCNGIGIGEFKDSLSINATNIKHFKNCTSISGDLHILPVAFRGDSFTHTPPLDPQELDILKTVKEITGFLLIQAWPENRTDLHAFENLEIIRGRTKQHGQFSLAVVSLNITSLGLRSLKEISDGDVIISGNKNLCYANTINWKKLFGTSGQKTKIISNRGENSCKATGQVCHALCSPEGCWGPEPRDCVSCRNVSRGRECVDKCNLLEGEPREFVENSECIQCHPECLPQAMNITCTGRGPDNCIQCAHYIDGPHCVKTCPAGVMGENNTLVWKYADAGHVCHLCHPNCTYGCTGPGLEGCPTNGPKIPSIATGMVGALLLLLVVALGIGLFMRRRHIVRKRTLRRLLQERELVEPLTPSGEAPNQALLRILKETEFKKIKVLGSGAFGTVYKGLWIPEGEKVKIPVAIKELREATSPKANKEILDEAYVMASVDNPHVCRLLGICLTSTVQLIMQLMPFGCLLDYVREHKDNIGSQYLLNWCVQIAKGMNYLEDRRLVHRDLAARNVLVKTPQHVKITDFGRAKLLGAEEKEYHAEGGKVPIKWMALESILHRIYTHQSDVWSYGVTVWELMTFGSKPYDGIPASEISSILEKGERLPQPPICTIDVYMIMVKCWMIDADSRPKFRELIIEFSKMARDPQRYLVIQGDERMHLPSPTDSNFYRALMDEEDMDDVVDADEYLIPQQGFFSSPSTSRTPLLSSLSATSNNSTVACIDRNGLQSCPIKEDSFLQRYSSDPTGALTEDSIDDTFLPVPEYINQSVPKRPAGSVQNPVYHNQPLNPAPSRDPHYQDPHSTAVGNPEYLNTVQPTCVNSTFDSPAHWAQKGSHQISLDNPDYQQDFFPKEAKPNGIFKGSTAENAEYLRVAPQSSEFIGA

As usually defined, the IC50 is the point on the concentration scale where inhibition reaches its midpoint. A word on the solubility: it is the dissolved amount per volume that the medium holds. Low values mean little dissolved substance, high ones much dissolved substance. For `C=CC(=O)Nc1cc(Nc2nccc(-c3cn(C)c4ccc(F)cc34)n2)c(OC)cc1N(C)CC[N+](C)(C)[O-]`, the inhibition entry in [1], in series [2], in series [6], in [8], in [10] and in [13] was “Active” each time. For the same compound, in the series listed under Homo sapiens, the Ratio IC50 came to 35. Moreover, the “inhibition (INH)” value in series [3], in series [4] and in series [5] was “Not Active” each time. For the same compound, the IC50 with NCI-H1975 [7] turned out to be 45.6 nM; in the series on PC-9, 26.2 nM; with NCI-H460, 892 nM; in the series on BEAS-2B, 15700 nM; in series [11], 10.2 nM; in series [12], 357 nM. Moreover, the solubility in series [9] was under 100 µg/mL.

Take `C=CC(=O)Nc1cc(Nc2nccc(-c3cn(C)c4c(F)cccc34)n2)c(OC)cc1N(C)CC[N+](C)(C)[O-]`: the inhibition entry in series [1], in [2], in series [6], in series [8], in series [10] and in series [13] was “Active” in each case. The Ratio IC50 in the series filed under Homo sapiens was determined as 33.4. Further, the “inhibition (INH)” value in series [3], in series [4] and in series [5] was “Not Active” in each case. Also, the IC50 with NCI-H1975 [7] came out at 89.9 nM; in the series with PC-9, 46.7 nM; in the series with NCI-H460 it was 1140 nM; in the series with BEAS-2B, 28400 nM; in [11] it was 17.8 nM; in [12] it was 595 nM. Also, in [9], the solubility was over 10000 µg/mL.

Regarding `C=CC(=O)Nc1cc(Nc2nccc(-c3cn(C)c4ccc(F)cc34)n2)c(OC)cc1N(C)CCN(C)C`, the inhibition entry in series [1], in series [2], in [6], in [8], in series [10] and in series [13] was “Active” in each case. Further, the Ratio IC50 in the series filed under Homo sapiens worked out at 34.3. Further, the “inhibition (INH)” value in series [3], in series [4] and in series [5] was “Not Active” throughout. Besides, the IC50 with NCI-H1975 [7] came to 15.3 nM; in the series on PC-9, 8.1 nM; in the series on NCI-H460, 430 nM; in the series with BEAS-2B, 7900 nM; in series [11], 4.9 nM; in series [12], 166 nM. In [9], this compound displayed a solubility of under 100 µg/mL.

For `C=CC(=O)Nc1cc(Nc2nccc(-c3cn(C)c4ccccc34)n2)c(OC)cc1N(C)CC[N+](C)(C)[O-]`, the inhibition result in series [1], in [2], in series [6], in [8], in [10] and in [13] was “Active” in each case. Besides, the Ratio IC50 in the series listed under Homo sapiens is 49.9. In addition, the “inhibition (INH)” value in [3], in series [4] and in series [5] was “Not Active” throughout. In addition, the IC50 is 17.4 nM in the series on NCI-H1975 [7]; 16.1 nM with PC-9; 611 nM in the series with NCI-H460; 15100 nM in the series on BEAS-2B; 6.4 nM in [11]; 318 nM in series [12]. Also, the Activity entry in the series with Mus musculus is “Non-Toxic”. The solubility in [9] is over 10000 µg/mL. Also, the outcome in the series with NCI-H1975 [14] was Active.

For the compound `C=CC(=O)Nc1cc(Nc2nccc(-c3cn(C)c4ccccc34)n2)c(OC)cc1N(C)CCN(C)C` [OSIMERTINIB], the 50% inhibitory concentration (IC50) with NCI-H1975 [7] stood at […]; in the series on PC-9 it was […]; in the series on NCI-H460 it was 416 nM; with BEAS-2B, 14900 nM. The compound also gave a solubility in series [9] of under 100 µg/mL.

As for `C=CC(=O)Nc1cc(Nc2nccc(-c3cn(C)c4c(F)cccc34)n2)c(OC)cc1N(C)CCN(C)C`, the inhibition entry in [1], in series [2], in series [6], in series [8], in series [10] and in series [13] was “Active” each time. Besides, the Ratio IC50 in the series listed under Homo sapiens came out at 29.2. Besides, the “inhibition (INH)” value in series [3], in [4] and in series [5] was “Not Active” in each case. The IC50 in the series with NCI-H1975 [7] was found to be 32.9 nM; in the series with PC-9 it was 20.5 nM; with NCI-H460 it was 875 nM; in the series with BEAS-2B it was 15600 nM; in series [11] it was 6 nM; in series [12], 175 nM. The solubility in series [9] was under 100 µg/mL.
